# Assay results reported in the RNAGym collection of RNA variant scans (doi:10.1126/science.aae0568).
# Fewer inactive variants are shown than the library holds.
# B1: tRNA (parent)
# chain: GUUCCGUUGGCGUAAUGGUAACGCGUCUCCCUCCUAAGGAGAAGACUGCGGGUUCGAGUCCCGUACGGAACG
# Variants of: B1
# Test: yeast fitness relative to wild type (ratio to wild type); higher = fitter; tRNA-Arg(CCU), competitive growth, 37 C, YPD
# Method in brief: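 A pool of Saccharomyces cerevisiae strains, each with a tRNA-Arg(CCU) gene variant at the native genomic locus, was competed in YPD at 37°C for 24 hours across six parallel replicates. The variants had been chemically synthesised at a 3% per-site mutation rate over 69 sites, and gene amplicons before and after competition were read by 100-nucleotide paired-end sequencing. Darwinian fitness relative to wild type rested on changes in genotype frequencies. Genotypes required ≥ 100 starting reads, and estimates < 0.5 were set to 0.5.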
row,Variant,yeast fitness
1,GUUCCGUUGGCGUAUUGGUAACGCGUCUCCCUCCUAAGGAGAAGUGUGCGGGUUCGAGUCCCGUACGGAACG [A15U A45U C46G],≤ 0.5
2,GUUCCGUUGGCGUAAUGGUAACGCGUCUCCCUCCUAAGGAGAAGACAGCGGGUUCGAGUCGCGUACGGAACG [U47A C61G],0.69
3,GUUCCGUUGGCGUAAUGGUAACGCGUCUCCCUCCUAAGGAGUAGACUGCGGGUACGACUCCCGUACGGAACG [A42U U54A G58C],0.599
4,GUUCCGUUGGCGUAAUGGUAACGCGUCGCCCUCCUAAGGAGCAGACUGCGGGUUCGCGUCCCGUACGGAACG [U28G A42C A57C],0.627
5,GUUCCGUUGGUGUAAUGGUAACGCCUCUCCUUCCUAAGGAGAAGACUGCGGGUUCGAGUCCCGUACGGAACG [C11U G25C C31U],0.679
6,GUUCCGUUGGCGUAAUGGUAACGCGUCUCCAUCCUAAGGAGAAGAUUGCGGGUUCGAGUCCCGUACGGAACG [C31A C46U],0.947
7,GUUCUGUCGGCGUAAUGGUAACGCGACUCCCUCCUAAGGAGAAGACUGCGGGUUCGAGUCCCGUACGGAACG [C5U U8C U26A],0.727
8,GUUCCGUUGGCGUAAUGGUAACGCGUAUCCCUCCUAAGGACAAGACUGCGGGUUCGUGUCCCGUACGGAACG [C27A G41C A57U],0.611
9,GAUCCGUUGGCGUAAUGGUAACGCGUCUCCCUCCUAAGGAGAAGACUGCGGGUUCGAGUCCCGCACGGAACG [U2A U64C],0.938
10,GUUCCGUUAGCGUAAUGGUUAGGCGUCUCCCUCCUAAGGAGAAGACUGCGGGUUCGAGUCCCGUACGGAACG [G9A A20U C22G],0.53
11,GUUCCGUUGGCGUAAUGGUAACGCGUCCCCCUCCUAAGGACAAGACUGAGGGUUCGAGUCUCGUACGGAUCG [U28C G41C C49A C61U A70U],≤ 0.5
12,GUUCCGUUGGCGUAAUGGUCACGCGUCUCACUCCUAAGGAGAAGACUGCGGGUUGGAGUCCCGUACGGAACG [A20C C30A C55G],0.557
13,GUUCCGUUGGCGUAAUGGUAACGCGUCUCCCUCCUAAUGAGAAGAAUGCGGGUUCGAGUCCCGUACGGAACG [G38U C46A],0.783
14,GUUCCCGUGGCGUAAUGGUAACGCGUCUCCCUCCUAAGGAGAUGACUGCGGGUUCGAGUCCCGUCCGGAACG [G6C U7G A43U A65C],0.825
15,GUUCCGUUGGCGUAAUGGUAACGCGUCUCCCUCCUAAGGAGAAGACUGAGGGUUCGAGUCCUGUAUGGAACG [C49A C62U C66U],0.585
16,GUUCCGUUGGAGUAAUGGUAACGCGUCUCCCCCCUAAGGAGAAGACUGCGGGUUCGAGUCCCGUACGGACCG [C11A U32C A70C],0.549
17,GUUCCGUUGGCGUAAUAGUAACGCGUCUCCCUCCUAAGGAGAAGACUGCGGGUUCGAGUCCCGCACGGAACG [G17A U64C],0.878
18,GUUGCGUCGGCGUAAAGGUACCGGGUCUCCCUCCUAAGGAGAAGCCUACGGGUUCGAGUCCCGUACAGAACG [C4G U8C U16A A21C C24G A45C G48A G67A],0.53
19,GUUCCGUUGGCGUAAUGGUAACGCGUCUGCCUUCUAAGGAGAAGACUGCAGGUUCGAGUCCCGUACGGACCG [C29G C33U G50A A70C],≤ 0.5

row,Variant,yeast fitness
1,GUUACGUUGGCGUUAUGGUCACGCGUCGCCCUCCUAAGGAGAAGACUGCGGGUUCGAGUCCCGUACGGAUCG [C4A A14U A20C U28G A70U],≤ 0.5
2,GUUCCGUUGGCGUAAUGGUAACGCAUCUCCCUCCUAAGGAGAAGAUUGCCGGUUCGAGUCCCGUACGGAACG [G25A C46U G50C],0.556
3,GUUUCGUUGGCGUAAUGGUAACGUGUCUCCCUCCUCAGGAGAAGACUGCGGGUUCGAGUCCCGUACGGAACG [C4U C24U A36C],≤ 0.5
4,GUUCUGUUGGUGUAAUGGUAACGCGUCUCCCUCCUAAGGAGAAGACUGUGGGUUCGAGUCCCGUACGGAACG [C5U C11U C49U],0.721
5,GUUCCGUUGGCGUGAUGGUAACGCGUCUCCGUCCUAAGGAGAUGAGUGCGGGUUCGAGUCCCGUACGGAUCG [A14G C31G A43U C46G A70U],≤ 0.5
6,GUUCCGUUGGGGUAAUGGUAACGCGUCUCGGACCUAAGGAGAAGACUGCGGGUUGGAGUCCCGUACAGAACG [C11G C30G C31G U32A C55G G67A],0.696
7,GUUCCGUUGGCGUAAUGGUGACGCGUCUCCCUCCUAAGGAGAAGACUGCGGGUUCGAGUCCCAUACGGAGCG [A20G G63A A70G],0.634
8,GUUCCGUUGGCGUAAUGGUAACGUGUGUCCCUCCUAAGGAGAAGACCGCGGGUUCCAGUCCCGCACGCAACG [C24U C27G U47C G56C U64C G68C],≤ 0.5
9,GUUCCGUUGGCGUAACGGUAACGCGUCUCCCUCCUAAGGAGAAGACUGCGGGUUAGUGUCCCGUACGGAACG [U16C C55A A57U],≤ 0.5
10,GUUCCGUUGGCGUAAUGGGAACGCGUCUCCCUCCUAAGGAGAAGACUGCGGGUUCGAGUCCCGUACGGAUCG [U19G A70U],1.02
11,GUUCCGUUGGGGUAAUGGUAACGCGUAUCCCUCGUAAGGAGAAGACUGCGGGUUCGAGUCCCGUACGGAACG [C11G C27A C34G],≤ 0.5
12,GAUCCGUUGGCGUAAUGGUAACGCGUCUCCCUCCUAAGGAGAAGACUGCGGGUUCGAGUCCCGUACGGAGCG [U2A A70G],0.979
13,GUUCCGUUGGCGUAAUGGUAACUCGUCUCCCUCCUAAGGAGAAGACUGCGGGUUCGAGUCCCGUACGGAACG [G23U],0.779
14,GUUCCGUUGCCGUAAUGGAAACGCGUCUCCGUCAUAAGGAGGAGACUGCGGGUUCGAGUCCCGUACGGAACG [G10C U19A C31G C34A A42G],≤ 0.5
15,GUUCCGUUGGGGUAAUGGUAACGCGUCUCCAUCCUAAGAAGAAGACUGCGGGUUCGAGUCCCGUACGGAACG [C11G C31A G39A],≤ 0.5
16,GUUCCGUUGGCGUAAUGGUAACGCGUCUCCCUCCUAAGGAAAAGACUGCGAGUUCGAGUCCCGUAAGGAACG [G41A G51A C66A],≤ 0.5
17,GUUCCGUCGGCGUAAUGGUAACGCGUCUCCCUACUAAGGAGAAGACUGCGGGUUGGAGUCCCGUACGGCACG [U8C C33A C55G A69C],≤ 0.5
18,GUUCCGUUGGCGUGAUGGAGACGCGUCUCCCUCCUAAGGUGAAGACUGCGGGUUCGAGUCGCGUACGGAACG [A14G U19A A20G A40U C61G],0.515
19,GUUCCGUUGGCCUAAUGGUAACGCGUCCCCCUCCAAAAGAGAAGAGUGCGGGUUCGAGUCCUGUACGGAACG [G12C U28C U35A G38A C46G C62U],≤ 0.5
